The text below walks through data of ChEMBL document CHEMBL1154735, “A strategy to minimize reactive metabolite formation: discovery of (S)-4-(1-cyclopropyl-2-methoxyethyl)-6-[6-(difluoromethoxy)-2,5-dimethylpyridin-3-ylamino]-5-oxo-4,5-dihydropyrazine-2-carbonitrile as a potent, orally bioavailable corticotropin-releasing factor-1 receptor antagonist” (J Med Chem, 2009).

The nature of data set [1]: Metabolic stability in rat liver microsomes assessed as compound remaining at 3 uM after 10 mins by HPLC/UV/MS analysis. Type of data set: ADME, Microsome. As to conditions: read-out: Stability. An outline of the steps: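 Pooled human or rat liver microsomes (1 mg/mL protein) with 3 μM compound and 1.3 mM NADPH in 100 mM sodium phosphate pH 7.4 at 37 °C; final 0.015% DMSO, 0.985% acetonitrile; stopped at 0 and 10 min, percent remaining by LC/MS/MS.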
In general terms: Microsomes from liver hold many membrane-bound enzymes, among them those of drug oxidation.

Data set [2] is described as follows: Cmax in Beagle dog at 3 mg/kg, po dosed as aqueous suspension of Labrafil M 1944CS/DMAC/polysorbate 80, 85:10:5 (v/v) after 2 to 4 hrs by LC/MS/MS analysis. The class given is ADME, organism-based, Canis lupus familiaris. Set-up: dose 3 mg/kg, route oral. As to conditions: in vivo. In short, it runs like this:
(§1)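 Fasted male beagle dogs dosed orally at 1 mL/kg: 2 mg/kg as 0.2% polysorbate 80 in 0.5% methylcellulose suspension (n = 4) or 3 mg/kg in Labrafil M 1944CS/DMAC/polysorbate 80 85:10:5 (n = 2). Femoral vein blood 0.25–24 h; plasma by LC/MS/MS.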

Data set [3] addresses T1, Corticotropin-releasing factor receptor 1 (Homo sapiens) (UniProt P34998).
T1 sequence (whole entry): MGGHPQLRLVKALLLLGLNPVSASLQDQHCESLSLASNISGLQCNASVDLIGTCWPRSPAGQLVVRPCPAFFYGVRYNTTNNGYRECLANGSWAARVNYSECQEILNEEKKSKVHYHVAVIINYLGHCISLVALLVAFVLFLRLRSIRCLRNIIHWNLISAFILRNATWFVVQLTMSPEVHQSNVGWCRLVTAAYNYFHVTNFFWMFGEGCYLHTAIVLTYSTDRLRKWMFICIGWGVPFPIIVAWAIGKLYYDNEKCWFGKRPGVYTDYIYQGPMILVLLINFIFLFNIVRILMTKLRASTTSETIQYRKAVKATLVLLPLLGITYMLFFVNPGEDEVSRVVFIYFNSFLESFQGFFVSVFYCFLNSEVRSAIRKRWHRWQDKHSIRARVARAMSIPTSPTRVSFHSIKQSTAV
Briefly: (§2) Antagonist activity at CRF1 receptor in human Y79 cells assessed as inhibition of CRF-stimulated cAMP production after 30 mins by HTRF analysis. The class given is functional, cell-based. (Cyclic AMP is a second messenger, typically raised through Gs and lowered through Gi signalling.)

For data set [4], the target named is T2, Corticotropin-releasing factor receptor 1 (Homo sapiens, UniProt P34998).
T2 sequence (P34998 whole entry): T1 sequence (whole entry)
Described as §2. Type of data set: functional, cell-based.

Data set [5] in a line: AUC in Sprague-Dawley rat at 10 mg/kg, po dosed as aqueous suspension of Labrafil M 1944CS/DMAC/polysorbate 80, 85:10:5 (v/v) after 0.25 to 24 hrs by LC/MS/MS analysis. The class given is ADME, organism-based. Set-up: time 0.25-24 hr, dose 10 mg/kg, route oral. To be noted: plasma.
Data set [6] has as its system Rattus norvegicus. The data set is described as follows: Toxicity in Sprague-Dawley rat at 20 mg/kg after 2 weeks. Type of data set: organism-based. To be noted: in vivo, 336 h. Set-up: dose 20 mg/kg.
The subject of data set [7] is Rattus norvegicus. Briefly: Anxiolytic activity in Sprague-Dawley rat assessed as decrease in exit latency at 3 mg/kg, po after 60 mins by defensive withdrawal test relative to control. Type of data set: functional. Also on record: scale not given: the % may be the effect or the level left. In short, it runs like this:
(§3)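 Rats placed in a darkened chamber within an open illuminated field; time to emerge measured 60 min after oral dosing (0.56–3 mg/kg), n = 8; percent decrease in exit latency versus vehicle-treated animals, p < 0.05 significance.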

For data set [8], the system named is Liver microsomes. The data set is described as follows: Metabolic stability in NADPH-fortified rat liver microsomes assessed as pyrazinone oxidation metabolite formation at 10 uM after 30 mins by HPLC/UV/MS analysis. Type of data set: ADME, Microsome. As to conditions: 0.5 h. An outline of the steps:
(§4)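 Pooled rat or human liver microsomes 1 mg/mL, 10 μM substrate, 100 mM potassium phosphate pH 7.4, 37 °C, started with NADPH-regenerating system (1.3 mM NADP+, 3.3 mM glucose-6-phosphate, 3.3 mM MgCl2, 0.5 U/mL G6PDH); GSH 5 mM in trapping runs. Sampled 0 and 30 min, acetonitrile quench; abundance as UV peak area (330–340 nm) fraction of all drug-related components by HPLC/UV/MS.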

In data set [9] the test system is Rattus norvegicus. Briefly: Anxiolytic activity in Sprague-Dawley rat assessed as decrease in exit latency at 1 mg/kg, po after 60 mins by defensive withdrawal test relative to control. Type of data set: functional. Set-up: scale not given: the % may be the effect or the level left. An outline of the steps:
as §3

In data set [10] the test system is Rattus norvegicus. The data set is described as follows: Plasma free concentration in Sprague-Dawley rat at 0.56 mg/kg, po after 1 to 3 hrs by LC/MS/MS analysis. Type of data set: ADME, organism-based. Also on record: dose 0.56 mg/kg, route oral. To be noted: in vivo.
The nature of data set [11]: Metabolic stability in NADPH-fortified human liver microsomes assessed as parent compound remaining at 10 uM after 30 mins by HPLC/UV/MS analysis. The class given is ADME, Microsome. As to conditions: read-out: Stability. An outline of the steps:
as §4

Data set [12] deals with Rattus norvegicus. The data set is described as follows: Toxicity in Sprague-Dawley rat at 60 mg/kg after 2 weeks. Type of data set: organism-based. As to conditions: in vivo, 336 h. Set-up: dose 60 mg/kg.
Data set [13] can be described thus: Fraction unbound in human serum after 3 to 7 hrs by equilibrium dialysis. The class given is ADME, cell-free. An outline of the steps:
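Human serum spiked with compound, equilibrium-dialysed against isotonic phosphate buffer for 3 or 7 h (depending on system) at 37 °C; both sides measured by LC/MS/MS, unbound fraction as buffer/serum concentration ratio.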

Data set [14] in a line: Oral bioavailability in Beagle dog at 3 mg/kg, po dosed as aqueous suspension of Labrafil M 1944CS/DMAC/polysorbate 80, 85:10:5 (v/v) after 0.25 to 24 hrs by LC/MS/MS analysis. Type of data set: ADME, organism-based, Canis lupus familiaris. To be noted: in vivo. An outline of the steps:
as §1

Data set [15] in a line: Aqueous solubility at pH 6.5. The class given is physicochemical.
The test system of data set [16] is Rattus norvegicus. Briefly: Total plasma concentration in Sprague-Dawley rat at 0.56 mg/kg, po after 1 to 3 hrs by LC/MS/MS analysis. Set-up: dose 0.56 mg/kg, route oral. Type of data set: ADME, organism-based. To be noted: in vivo.
A short description of data set [17]: Drug metabolism in bile duct cannulated Sprague-Dawley rat assessed as unchanged parent drug remaining in bile at 20 mg/kg, po after 24 hrs by HPLC/UV/MS analysis. Type of data set: ADME, organism-based. Set-up: dose 20 mg/kg, route oral. To be noted: read-out: Activity. An outline of the steps: (§5)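 Male Sprague–Dawley bile duct cannulated rats (n = 3) dosed orally at 20 mg/kg in PEG/ethanol 90:10; vehicle-dosed controls (n = 3). Bile and urine pooled over 0–24 h, acetonitrile-precipitated and profiled by HPLC/UV/MS (Hydro-RP column, PDA 200–550 nm, positive-ion full and data-dependent scans).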

In data set [18] the test system is Rattus norvegicus. The data set is described as follows: Total plasma concentration in Sprague-Dawley rat at 1.8 mg/kg, po after 1 to 3 hrs by LC/MS/MS analysis. Type of data set: ADME, organism-based. Also on record: dose 1.8 mg/kg, route oral. As to conditions: in vivo.
A short description of data set [19]: Drug metabolism in bile duct cannulated Sprague-Dawley rat assessed as GSH adduct formation in urine at 20 mg/kg, po after 24 hrs by HPLC/UV/MS analysis. Type of data set: ADME, organism-based. Also on record: dose 20 mg/kg, route oral. To be noted: in vivo. In short, it runs like this: as §5
Data set [20] in a line: Oral bioavailability in Sprague-Dawley rat at 10 mg/kg dosed as aqueous suspension of 1% polysorbate 80 in 0.5% methylcellulose after 0.25 to 24 hrs by LC/MS/MS analysis. Type of data set: ADME, organism-based. To be noted: in vivo.

In brackets after ≈: the same amount, converted by molar mass.

For orientation: Cmax means the peak of the concentration-time curve. In general, IC50 refers to the midpoint of a concentration-inhibition curve. A word on the AUC: it is concentration integrated over time. The term fraction unbound denotes the share of the substance not bound to proteins or other matrix. In general, bioavailability refers to the share of a dose that reaches the circulation, judged against a reference dose that is usually intravenous. In general, solubility refers to how much of the substance goes into solution per volume.

As to `COC[C@H](C1CC1)n1cc(C#N)nc(Nc2cc(C)c(OC(F)F)nc2C)c1=O`, in data set [1], the remaining at 10 min, 3 µM came out at 70%. In data set [2], the Cmax amounted to 1400 nM. For the same molecule, the inhibition entry in data set [3] was “Dose-dependent effect”. Also, the IC50 in [4] came out at 1.9 nM. In [5], the area under the curve (AUC) stood at 8.8 µM·h. Moreover, the Activity result in data set [6] was “Non-toxic”; in [7], 56%; in [8], under 1%; in [9] it was 28%; in data set [12], “Non-toxic”; in data set [19], 0.1%. Moreover, the “Cp(f)” value in data set [10] is 0.84 nM. Further, the remaining at 0.5 h, 10 µM in data set [11] was determined as 56%. Besides, the fraction unbound in data set [13] came to 0.035. The results for the bioavailability in data set [14] and in data set [20] were 70% and 31%, respectively. For the same molecule, the solubility in data set [15] came to 4 µg/mL (≈ 9.87 µM). In addition, the concentration in data set [16] stood at 24 nM; in data set [18] it was 83 nM. Moreover, the dose excreted at 24 h in data set [17] is 3%.
